Results: ChEMBL document CHEMBL5058577, “EUbOPEN Chemogenomics Library 2 (Multiplex)” (2022)

Test system: Fibroblast
Experiment: Multiplex assay against human fibroblast
Type: toxicity, cell-based
How it was run: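 Phenotypes for tubulin, mitochondrial mass and membrane permeability are expressed as per cents of healthy-nucleus cells. Cells were stained live at seeding with Hoechst33342, BioTracker Green Microtubule Cytoskeleton Dye, MitoTracker Red and Annexin V Alexa Fluor 680, then imaged after compound addition on a CQ1 microscope at 37°C and 5% CO2. Machine-learning gating in CellPathfinder separated Hoechst high-intensity objects from normal cells, divided normal cells by nuclear state (healthy, pyknosed, fragmented) and divided pyknosed cells into mitotic or apoptotic.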

[1] = 12 h, 1 µM, compound concentration 1 uM, replicate 1
[2] = 12 h, 1 µM, compound concentration 1 uM, replicate 2
[3] = 12 h, 10 µM, compound concentration 10 uM, replicate 1
[4] = 12 h, 10 µM, compound concentration 10 uM, replicate 2
[5] = 24 h, 1 µM, compound concentration 1 uM, replicate 1
[6] = 24 h, 1 µM, compound concentration 1 uM, replicate 2
[7] = 24 h, 10 µM, compound concentration 10 uM, replicate 1
[8] = 24 h, 10 µM, compound concentration 10 uM, replicate 2
[9] = 48 h, 1 µM, compound concentration 1 uM, replicate 1
[10] = 48 h, 1 µM, compound concentration 1 uM, replicate 2
[11] = 48 h, 10 µM, compound concentration 10 uM, replicate 1
[12] = 48 h, 10 µM, compound concentration 10 uM, replicate 2

SMILES: CCOc1c2c(c(OCC)c3ncccc13)CN(c1ccc(CS(=O)(=O)NC(=O)Cc3ccccc3OC)cc1C)C2=O
- Population Apoptotic (%) [1]: 44%
- Population Fragmented Nuclei (%) [1]: 15%
- Population Healthy Nuclei (%) [1]: 68%
- Population Hoechst High Intensity Objects (%) [1]: 0%
- Population Membrane Permeable-Phenotype (%) [1]: 1%
- Population Mitochondria Different-Phenotype (%) [1]: 3%
- Population Mitotic Cells (%) [1]: 55%
- Population Normal (%) [1]: 99%
- Population Pyknosed Nuclei (%) [1]: 15%
- Population Tubulin-Different-Phenotype (%) [1]: 23%
- Total Cell Count [1]: 120
- Population Apoptotic (%) [2]: 38%
- Population Fragmented Nuclei (%) [2]: 37%
- Population Healthy Nuclei (%) [2]: 42%
- Population Hoechst High Intensity Objects (%) [2]: 4%
- Population Membrane Permeable-Phenotype (%) [2]: 8%
- Population Mitochondria Different-Phenotype (%) [2]: 2%
- Population Mitotic Cells (%) [2]: 61%
- Population Normal (%) [2]: 95%
- Population Pyknosed Nuclei (%) [2]: 19%
- Population Tubulin-Different-Phenotype (%) [2]: 62%
- Total Cell Count [2]: 111
- Population Apoptotic (%) [3]: 35%
- Population Fragmented Nuclei (%) [3]: 15%
- Population Healthy Nuclei (%) [3]: 63%
- Population Hoechst High Intensity Objects (%) [3]: 1%
- Population Membrane Permeable-Phenotype (%) [3]: 1%
- Population Mitochondria Different-Phenotype (%) [3]: 6%
- Population Mitotic Cells (%) [3]: 64%
- Population Normal (%) [3]: 98%
- Population Pyknosed Nuclei (%) [3]: 21%
- Population Tubulin-Different-Phenotype (%) [3]: 27%
- Total Cell Count [3]: 161
- Population Apoptotic (%) [4]: 21%
- Population Fragmented Nuclei (%) [4]: 19%
- Population Healthy Nuclei (%) [4]: 50%
- Population Hoechst High Intensity Objects (%) [4]: 3%
- Population Membrane Permeable-Phenotype (%) [4]: 7%
- Population Mitochondria Different-Phenotype (%) [4]: 8%
- Population Mitotic Cells (%) [4]: 78%
- Population Normal (%) [4]: 96%
- Population Pyknosed Nuclei (%) [4]: 29%
- Population Tubulin-Different-Phenotype (%) [4]: 54%
- Total Cell Count [4]: 146
- Population Apoptotic (%) [5]: 56%
- Population Fragmented Nuclei (%) [5]: 13%
- Population Healthy Nuclei (%) [5]: 67%
- Population Hoechst High Intensity Objects (%) [5]: 3%
- Population Membrane Permeable-Phenotype (%) [5]: 2%
- Population Mitochondria Different-Phenotype (%) [5]: 3%
- Population Mitotic Cells (%) [5]: 43%
- Population Normal (%) [5]: 96%
- Population Pyknosed Nuclei (%) [5]: 18%
- Population Tubulin-Different-Phenotype (%) [5]: 23%
- Total Cell Count [5]: 127
- Population Apoptotic (%) [6]: 46%
- Population Fragmented Nuclei (%) [6]: 37%
- Population Healthy Nuclei (%) [6]: 32%
- Population Hoechst High Intensity Objects (%) [6]: 2%
- Population Membrane Permeable-Phenotype (%) [6]: 18%
- Population Mitotic Cells (%) [6]: 53%
- Population Normal (%) [6]: 97%
- Population Pyknosed Nuclei (%) [6]: 29%
- Population Tubulin-Different-Phenotype (%) [6]: 69%
- Total Cell Count [6]: 104
- Population Apoptotic (%) [7]: 42%
- Population Fragmented Nuclei (%) [7]: 17%
- Population Healthy Nuclei (%) [7]: 66%
- Population Hoechst High Intensity Objects (%) [7]: 3%
- Population Membrane Permeable-Phenotype (%) [7]: 1%
- Population Mitochondria Different-Phenotype (%) [7]: 2%
- Population Mitotic Cells (%) [7]: 57%
- Population Normal (%) [7]: 96%
- Population Pyknosed Nuclei (%) [7]: 15%
- Population Tubulin-Different-Phenotype (%) [7]: 19%
- Total Cell Count [7]: 171
- Population Fragmented Nuclei (%) [8]: 25%
- Population Healthy Nuclei (%) [8]: 49%
- Population Hoechst High Intensity Objects (%) [8]: 4%
- Population Membrane Permeable-Phenotype (%) [8]: 5%
- Population Normal (%) [8]: 95%
- Population Pyknosed Nuclei (%) [8]: 25%
- Population Tubulin-Different-Phenotype (%) [8]: 50%
- Total Cell Count [8]: 142
- Population Apoptotic (%) [9]: 57%
- Population Fragmented Nuclei (%) [9]: 18%
- Population Healthy Nuclei (%) [9]: 66%
- Population Hoechst High Intensity Objects (%) [9]: 3%
- Population Membrane Permeable-Phenotype (%) [9]: 1%
- Population Mitochondria Different-Phenotype (%) [9]: 3%
- Population Mitotic Cells (%) [9]: 42%
- Population Normal (%) [9]: 96%
- Population Pyknosed Nuclei (%) [9]: 15%
- Population Tubulin-Different-Phenotype (%) [9]: 26%
- Total Cell Count [9]: 128
- Population Apoptotic (%) [10]: 66%
- Population Fragmented Nuclei (%) [10]: 47%
- Population Healthy Nuclei (%) [10]: 40%
- Population Hoechst High Intensity Objects (%) [10]: 5%
- Population Membrane Permeable-Phenotype (%) [10]: 5%
- Population Mitochondria Different-Phenotype (%) [10]: 7%
- Population Mitotic Cells (%) [10]: 33%
- Population Normal (%) [10]: 94%
- Population Pyknosed Nuclei (%) [10]: 12%
- Population Tubulin-Different-Phenotype (%) [10]: 72%
- Total Cell Count [10]: 105
- Population Apoptotic (%) [11]: 71%
- Population Fragmented Nuclei (%) [11]: 16%
- Population Healthy Nuclei (%) [11]: 63%
- Population Hoechst High Intensity Objects (%) [11]: 7%
- Population Membrane Permeable-Phenotype (%) [11]: 1%
- Population Mitochondria Different-Phenotype (%) [11]: 2%
- Population Mitotic Cells (%) [11]: 28%
- Population Normal (%) [11]: 92%
- Population Pyknosed Nuclei (%) [11]: 20%
- Population Tubulin-Different-Phenotype (%) [11]: 20%
- Total Cell Count [11]: 171
- Population Apoptotic (%) [12]: 29%
- Population Fragmented Nuclei (%) [12]: 34%
- Population Healthy Nuclei (%) [12]: 45%
- Population Hoechst High Intensity Objects (%) [12]: 9%
- Population Membrane Permeable-Phenotype (%) [12]: 7%
- Population Mitochondria Different-Phenotype (%) [12]: 5%
- Population Mitotic Cells (%) [12]: 70%
- Population Normal (%) [12]: 90%
- Population Tubulin-Different-Phenotype (%) [12]: 51%
- Total Cell Count [12]: 131
